From ChEMBL document CHEMBL1938337, “Discovery of novel, potent, and selective inhibitors of 3-phosphoinositide-dependent kinase (PDK1)” (J Med Chem, 2011)
pKi: −log10 of the molar value. Converted amounts (≈) assume the structure as drawn.

Legend:
[1] = target: T1, 3-phosphoinositide-dependent protein kinase 1 (Homo sapiens, UniProt O15530); test: Inhibition of recombinant human His-tagged PDK1 catalytic domain using Ac-Sox-PKTFCGTPEYLAPEVRREPRILSEEEQEMFRDFDYIAD-NH2 as substrate by fluorescence-based spectrophotometry
T1 sequence (O15530 whole entry): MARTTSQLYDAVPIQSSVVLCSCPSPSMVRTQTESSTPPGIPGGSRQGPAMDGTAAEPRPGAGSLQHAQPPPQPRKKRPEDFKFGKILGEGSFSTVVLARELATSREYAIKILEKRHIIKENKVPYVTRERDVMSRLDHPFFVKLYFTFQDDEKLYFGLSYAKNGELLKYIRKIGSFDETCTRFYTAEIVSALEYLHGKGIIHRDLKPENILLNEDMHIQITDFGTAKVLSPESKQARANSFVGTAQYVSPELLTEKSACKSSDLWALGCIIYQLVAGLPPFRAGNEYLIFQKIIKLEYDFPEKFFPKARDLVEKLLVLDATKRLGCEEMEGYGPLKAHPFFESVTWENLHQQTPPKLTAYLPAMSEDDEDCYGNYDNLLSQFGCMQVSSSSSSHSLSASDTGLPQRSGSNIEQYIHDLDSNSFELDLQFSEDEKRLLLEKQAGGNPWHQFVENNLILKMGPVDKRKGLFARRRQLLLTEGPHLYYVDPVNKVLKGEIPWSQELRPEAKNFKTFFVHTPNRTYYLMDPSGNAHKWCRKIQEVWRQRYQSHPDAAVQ

[2] = target: Phosphatidylinositol 4,5-bisphosphate 3-kinase catalytic subunit alpha isoform (Mus musculus, UniProt P42337); test: Inhibition of mouse PI3Kalpha after 30 mins by fluorescence polarization assay
Procedure, shortened: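 Mouse PI3Kα 0.5 nM with 30 μM PIP₂, 5 mM MgCl₂, 200 μM ATP, 30 min at room temperature (~22 °C); stopped with 10 mM EDTA. Then 3 min with detector mix of 480 nM GST-Grp1 PH domain and 12 nM TAMRA-PIP₃. Fluorescence polarization read in 50 mM Hepes pH 7.4, 150 mM NaCl, 5 mM DTT, 0.05% CHAPS. Duplicate points, nonlinear regression fit.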

[3] = Solubility of the compound at pH 6.5; type: physicochemical; settings: buffer
[4] = Passive permeability in canine kidney cells; type: ADME, cell-based, Canis lupus familiaris; settings: dog; read-out: permeability
[5] = Clearance in human liver microsomes; type: ADME, Microsome; settings: read-out: CLH
[6] = Inhibition of recombinant GST-tagged P70S6K using 5FAM-KRSRTRTDSYSAGQ-COOH as substrate by fluorescence based assay
Procedure, shortened: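 GST-tagged P70S6K (a.a. 1-421) at 5 nM, 50 μM ATP, 5 μM 5FAM-peptide. Product separated from substrate by charge (electrophoretic mobility shift, −2500/−500 V). Duplicates, nonlinear regression fit.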

[7] = target: RAC-alpha serine/threonine-protein kinase (Homo sapiens, UniProt P31749); test: Inhibition of His-tagged AKT1 using 5FAM-GRPRTSSFAEGCONH2 as substrate by fluorescence based assay
[8] = target: Serine/threonine-protein kinase mTOR (Homo sapiens, UniProt P42345); test: Inhibition of GST-tagged mTOR assessed as phosphorylation at Thr46 in GFP-4E-BP1 substrate by TR-FRET assay
Procedure, shortened: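 GST-tagged mTOR (aa 1360-2549) at 1 nM, with 0.4 μM GFP-4E-BP1 and 40 μM ATP. Buffer: 50 mM Hepes pH 7.4, 10 mM MgCl2, 1 mM EGTA, 0.01% Tween-20, at about 22 °C. A terbium anti-phospho-Thr46 antibody was added at the end, and the read-out was TR-FRET. Duplicate data fitted by nonlinear regression. Concentrations are final.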

[9] = target: CYP3A4 (Homo sapiens, UniProt P08684); test: Inhibition of CYP3A4 at 3 uM; type: ADME
[10] = test system: CYP3A4 (Homo sapiens); test: Inhibition of CYP3A4 at 3 uM
[11] = test system: CYP3A4 (Homo sapiens); test: Inhibition of CYP3A4 at 3 uM; remark: listed apart in the source
[12] = test system: CYP3A4 (Homo sapiens); test: Inhibition of CYP3A4 at 3 uM; remark: listed apart in the source

RAC-alpha serine/threonine-protein kinase, sequence (P31749 whole entry): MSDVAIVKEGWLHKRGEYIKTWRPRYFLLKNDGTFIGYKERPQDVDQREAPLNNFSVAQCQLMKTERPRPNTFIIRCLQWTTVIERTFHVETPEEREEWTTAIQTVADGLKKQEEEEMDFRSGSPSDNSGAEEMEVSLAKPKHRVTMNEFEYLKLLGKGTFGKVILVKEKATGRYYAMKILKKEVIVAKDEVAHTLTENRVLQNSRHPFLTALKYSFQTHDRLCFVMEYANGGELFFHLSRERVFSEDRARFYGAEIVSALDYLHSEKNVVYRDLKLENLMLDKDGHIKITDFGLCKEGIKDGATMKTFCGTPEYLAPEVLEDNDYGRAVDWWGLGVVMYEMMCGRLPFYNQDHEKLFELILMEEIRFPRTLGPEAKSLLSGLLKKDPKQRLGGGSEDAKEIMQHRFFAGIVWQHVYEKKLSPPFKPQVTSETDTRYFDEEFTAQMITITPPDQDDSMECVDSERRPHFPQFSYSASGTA
Phosphatidylinositol 4,5-bisphosphate 3-kinase catalytic subunit alpha isoform, sequence (P42337 whole entry, the tested form may be a part, canonical isoform): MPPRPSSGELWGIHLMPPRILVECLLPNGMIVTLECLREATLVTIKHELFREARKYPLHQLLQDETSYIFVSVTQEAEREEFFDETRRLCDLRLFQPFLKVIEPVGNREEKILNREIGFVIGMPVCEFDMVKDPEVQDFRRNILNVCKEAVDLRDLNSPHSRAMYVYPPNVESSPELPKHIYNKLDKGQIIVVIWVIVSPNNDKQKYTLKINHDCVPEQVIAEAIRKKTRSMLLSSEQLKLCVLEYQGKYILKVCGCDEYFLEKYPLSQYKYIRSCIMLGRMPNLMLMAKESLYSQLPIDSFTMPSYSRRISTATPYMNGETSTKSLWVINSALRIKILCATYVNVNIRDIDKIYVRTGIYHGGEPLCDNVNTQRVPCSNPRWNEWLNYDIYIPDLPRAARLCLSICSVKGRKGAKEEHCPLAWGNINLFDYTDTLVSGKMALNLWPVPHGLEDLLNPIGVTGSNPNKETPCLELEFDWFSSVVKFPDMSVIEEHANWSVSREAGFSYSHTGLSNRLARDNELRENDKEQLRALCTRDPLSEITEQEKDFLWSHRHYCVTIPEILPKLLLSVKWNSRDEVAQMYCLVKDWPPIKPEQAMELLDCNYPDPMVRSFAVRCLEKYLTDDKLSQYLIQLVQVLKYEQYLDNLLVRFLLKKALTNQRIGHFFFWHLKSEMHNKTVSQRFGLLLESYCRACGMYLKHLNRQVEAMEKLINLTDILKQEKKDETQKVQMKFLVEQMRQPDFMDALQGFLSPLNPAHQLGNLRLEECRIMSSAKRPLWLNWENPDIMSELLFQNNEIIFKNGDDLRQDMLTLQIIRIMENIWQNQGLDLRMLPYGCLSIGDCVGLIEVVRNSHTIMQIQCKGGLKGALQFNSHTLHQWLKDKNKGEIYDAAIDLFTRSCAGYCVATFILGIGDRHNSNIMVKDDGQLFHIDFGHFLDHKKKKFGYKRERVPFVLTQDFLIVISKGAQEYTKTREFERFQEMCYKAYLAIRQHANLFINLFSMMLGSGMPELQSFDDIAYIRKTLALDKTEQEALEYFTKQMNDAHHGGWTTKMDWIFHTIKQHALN
CYP3A4, sequence (P08684 whole entry): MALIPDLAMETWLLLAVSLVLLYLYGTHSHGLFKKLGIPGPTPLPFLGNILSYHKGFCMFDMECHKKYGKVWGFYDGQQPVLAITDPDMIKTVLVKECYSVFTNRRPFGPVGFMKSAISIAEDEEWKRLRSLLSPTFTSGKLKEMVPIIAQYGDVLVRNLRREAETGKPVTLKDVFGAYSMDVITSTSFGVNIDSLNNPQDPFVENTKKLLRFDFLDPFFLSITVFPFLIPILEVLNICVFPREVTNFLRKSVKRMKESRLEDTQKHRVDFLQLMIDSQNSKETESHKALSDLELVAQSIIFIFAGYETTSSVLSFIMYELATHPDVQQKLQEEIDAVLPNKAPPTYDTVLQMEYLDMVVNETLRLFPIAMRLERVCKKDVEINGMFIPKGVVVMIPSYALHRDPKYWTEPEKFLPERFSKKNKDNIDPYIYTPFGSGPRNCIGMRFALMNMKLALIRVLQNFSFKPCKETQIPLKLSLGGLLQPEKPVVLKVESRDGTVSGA

Compound	pKi [1]	pKi [2]	solubility [3] [µM]	Papp [4] [×10⁻⁶ cm/s]	microsomal CLint [5] [µL/min/mg]	pKi [6]	pKi [7]	pKi [8]	inhibition at 3 µM [9] [%]	inhibition at 3 µM [10] [%]	inhibition at 3 µM [11] [%]	inhibition at 3 µM [12] [%]
CC(C)n1cc(C(=O)c2cncc(N[C@@H]3CCC[C@@H]3c3ccc(F)cc3)n2)c2c(N)ncnc21	9.22	6.49	6 (≈ 2.76 µg/mL)	6	160	6.64	6.68	5.41	–	–	–	–
CC(C)n1cc(C(=O)c2cncc(N[C@@H]3CCN[C@@H]3c3ccc(F)cc3)n2)c2c(N)ncnc21	9.00	6.82	520 (≈ 239 µg/mL)	5	92	6.92	7.00	5.68	–	–	–	–
CC(C)n1cc(C(=O)c2cncc(N[C@@H]3CCO[C@@H]3c3ccc(F)cc3)n2)c2c(N)ncnc21	8.89	6.37	120 (≈ 55.4 µg/mL)	13	220	7.21	6.64	5.41	–	–	–	–
CC(C)n1cc(C(=O)c2cncc(N[C@@H]3COC[C@@H]3c3ccc(F)cc3)n2)c2c(N)ncnc21	–	6.24	23 (≈ 10.6 µg/mL)	13	160	6.77	6.59	6.30	–	–	–	–
CC(C)n1cc(C(=O)c2cncc(NCCc3cccnc3)n2)c2c(N)ncnc21	–	6.60	–	–	–	–	–	–	–	–	–	–
CC(C)n1cc(C(=O)c2cncc(N(C)[C@@H]3CCC[C@@H]3c3ccc(F)cc3)n2)c2c(N)ncnc21	9.05	6.19	–	–	–	–	–	–	–	–	–	–
CC(C)n1cc(C(=O)c2cncc(N[C@@H]3CCC[C@@H]3c3ccccc3)n2)c2c(N)ncnc21	8.70	6.89	–	–	–	–	–	–	–	–	–	–
CC(C)n1cc(C(=O)c2cncc(N[C@@H]3CNC[C@@H]3c3ccc(F)cc3)n2)c2c(N)ncnc21	8.60	6.43	480 (≈ 221 µg/mL)	2	59	7.96	8.00	5.96	27	27	27	27
CNc1cncc(C(=O)c2cn(C(C)C)c3ncnc(N)c23)n1	7.00	–	–	–	–	–	–	–	–	–	–	–
